Test results as given in paper PMC7181426 (Clinical Drug Investigation, 2020).
“And” between values parts separate entries of the source, which are not always exact repeats. Identical values can stand only once. Marks after values point to notes of the source that are not given here.

How the values were obtained:
[1] = Single-dose pharmacokinetics; assay type: in vivo, human; details: for CL/F, Mean (SD) / Aelast%, Mean (SD) / Aelast, Mean (SD): fasted; for Aelast%, Mean (SD) / Aelast, Mean (SD): urine
Multiple-dose = assay type: in vivo, human; details: for AUC: AUC12, Mean (SD); for Cmax: Mean (SD); for Tmax: Median; for Ae12%, Mean (SD) / Ae12, Mean (SD): urine
STAT5 phosphorylation = experiment: Inhibition of STAT5 phosphorylation in IL-2-stimulated CD3-positive lymphocytes; assay type: in vivo, human; details: single doses 20–200 mg, Japanese and Caucasian
[2] = tested on: peripheral lymphocyte subsets; experiment: Peripheral lymphocyte subsets by flow cytometry, multiple-dose study; assay type: in vivo, human; details: 100 mg, 72 h after twice-daily dosing on day 7
[3] = Safety: treatment-emergent adverse events, single-dose study; assay type: in vivo, human
In short: (§1)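 Adverse events were monitored throughout the study in subjects randomized 3:1 to test compound or placebo. Single-dose subjects were discharged on day 3 and returned on day 7; twice-daily subjects were discharged on day 10 and returned on day 13. Events were coded by System Organ Class and preferred term (MedDRA 12.1). The investigator assessed relatedness and graded severity as mild, moderate or severe.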

[4] = Safety: treatment-emergent adverse events, multiple-dose study; assay type: in vivo, human; details: for Alanine aminotransferase increased / Any TEAE / Aspartate aminotransferase increased / Blood creatinine phosphokinase increased / Diarrhea / Feeling abnormal / Headache / Hot flush / Malaise / Neutrophil count decreased / Rash / White blood cell count increased: Japanese
In short: as §1

[5] = cited from earlier work
[6] = tested on: SULT2A1, nicotinamide N-methyltransferase; details: cited from earlier work
[7] = Caucasian, single oral dose 20 mg
[8] = Caucasian, single oral dose 60 mg
[9] = Caucasian, single oral dose 200 mg
[10] = Japanese, single oral dose 20 mg
[11] = Japanese, single oral dose 60 mg
[12] = Japanese, single oral dose 200 mg
[13] = male, human, plasma, oral, 10 mg, Japanese, 10 mg bid, Day 1
[14] = male, human, plasma, oral, 10 mg, Japanese, 10 mg bid, Day 7
[15] = male, human, plasma, oral, 30 mg, Japanese, 30 mg bid, Day 1
[16] = male, human, plasma, oral, 30 mg, Japanese, 30 mg bid, Day 7
[17] = male, human, plasma, oral, 100 mg, Japanese, 100 mg bid, Day 1
[18] = male, human, plasma, oral, 100 mg, Japanese, 100 mg bid, Day 7
[19] = Caucasian, single dose 20 mg (n = 6)
[20] = Caucasian, single dose 60 mg (n = 6)
[21] = Caucasian, single dose 200 mg (n = 6)
[22] = Japanese, single dose 20 mg (n = 6)
[23] = Japanese, single dose 60 mg (n = 6)
[24] = Japanese, single dose 200 mg (n = 6)
[25] = single- and multiple-dose studies

CL/F, Mean (SD) [1, 7]: 108.5 (30.0) L/h
CL/F, Mean (SD) [1, 8]: 117.8 (23.6) L/h
CL/F, Mean (SD) [1, 9]: 133.1 (15.0) L/h
CL/F, Mean (SD) [1, 10]: 78.9 (13.5) L/h
CL/F, Mean (SD) [1, 11]: 79.8 (19.2) L/h
CL/F, Mean (SD) [1, 12]: 79.8 (8.2) L/h
Tmax ([1]; male, human, plasma, oral, median tmax, range, single-dose administration, both Japanese and Caucasian subjects): 1 to 2 h
geometric mean ratio for dose-normalized AUCinf, higher in Japanese versus Caucasian subjects ([1]; single doses 20, 60, 200 mg): 33.8–66.4%
geometric mean ratio for dose-normalized Cmax, higher in Japanese versus Caucasian subjects ([1]; single doses 20, 60, 200 mg): 45.7–98.8%
AUCinf higher in Japanese subjects compared with Caucasian subjects ([1]; single doses 20 to 200 mg): 49%
Cmax higher in Japanese subjects compared with Caucasian subjects ([1]; single doses 20 to 200 mg): 70%
Dose proportionality of Cmax and AUCinf ([1]; single doses, dose range of 20–200 mg): demonstrated
Aelast%, Mean (SD) [1, 7]: 14.2 %dose and 14.2 (3.6) %dose
Aelast, Mean (SD) [1, 7]: 2.9 (0.7) mg
Aelast%, Mean (SD) [1, 8]: 10.6 (3.6) %dose
Aelast, Mean (SD) [1, 8]: 6.4 (2.2) mg
Aelast%, Mean (SD) [1, 9]: 9.9 %dose and 9.9 (1.2) %dose
Aelast, Mean (SD) [1, 9]: 19.8 (2.4) mg
Aelast%, Mean (SD) [1, 10]: 16.8 %dose and 16.8 (4.1) %dose
Aelast, Mean (SD) [1, 10]: 3.4 (0.8) mg
Aelast%, Mean (SD) [1, 11]: 14.8 (2.8) %dose
Aelast, Mean (SD) [1, 11]: 8.9 (1.7) mg
Aelast%, Mean (SD) [1, 12]: 12.5 %dose and 12.5 (2.7) %dose
Aelast, Mean (SD) [1, 12]: 25.1 (5.4) mg
CL/F, Mean (SD) (Multiple-dose; Japanese, 10 mg bid, Day 1): 87.7 (23.6) L/h
CL/F, Mean (SD) (Multiple-dose; Japanese, 10 mg bid, Day 7): 71.0 (13.6) L/h
CL/F, Mean (SD) (Multiple-dose; Japanese, 30 mg bid, Day 1): 83.3 (14.6) L/h
CL/F, Mean (SD) (Multiple-dose; Japanese, 30 mg bid, Day 7): 69.6 (13.5) L/h
CL/F, Mean (SD) (Multiple-dose; Japanese, 100 mg bid, Day 1): 71.2 (8.7) L/h
CL/F, Mean (SD) (Multiple-dose; Japanese, 100 mg bid, Day 7): 55.7 (9.3) L/h
AUC12 on day 7 higher than AUC12 after the first dose (Multiple-dose; Japanese, 10–100 mg bid): 25–37%
Cmax on day 7 higher than Cmax after the first dose (Multiple-dose; Japanese, 10–100 mg bid): 13–28%
Steady-state plasma concentrations achieved by (Multiple-dose; Japanese, twice-daily dosing, visual prediction): ≤ 3 days
half-life at 7 day (Multiple-dose; male, human, plasma, oral): 6 to 7.4 h
half-life (Multiple-dose; male, human, plasma, oral, 10 mg): 6 h
AUC (Multiple-dose; [13]): 114 ng·h/mL
AUC (Multiple-dose; [14]): 145 ng·h/mL
Cmax (Multiple-dose; [13]): 28.5 ng/mL
Cmax (Multiple-dose; [14]): 36.4 ng/mL
Tmax (Multiple-dose; [13]): 1.5 h
Tmax (Multiple-dose; [14]): 2.5 h
half-life (Multiple-dose; male, human, plasma, oral, 30 mg): 6.1 h
AUC (Multiple-dose; [15]): 354 ng·h/mL
AUC (Multiple-dose; [16]): 444 ng·h/mL
Cmax (Multiple-dose; [15]): 93.5 ng/mL
Cmax (Multiple-dose; [16]): 106 ng/mL
Tmax (Multiple-dose; [15]): 2 h
Tmax (Multiple-dose; [16]): 2 h
half-life (Multiple-dose; male, human, plasma, oral, 100 mg): 7.4 h
AUC (Multiple-dose; [17]): 1340 ng·h/mL
AUC (Multiple-dose; [18]): 1830 ng·h/mL
Cmax (Multiple-dose; [17]): 383 ng/mL
Cmax (Multiple-dose; [18]): 483 ng/mL
Tmax (Multiple-dose; [17]): 2 h
Tmax (Multiple-dose; [18]): 2 h
Ae12%, Mean (SD) (Multiple-dose; Japanese, 10 mg bid, Day 1): 14.9 (4.4) %dose
Ae12, Mean (SD) (Multiple-dose; Japanese, 10 mg bid, Day 1): 1.5 (0.4) mg
Ae12%, Mean (SD) (Multiple-dose; Japanese, 10 mg bid, Day 7): 32.0 (3.4) %dose
Ae12, Mean (SD) (Multiple-dose; Japanese, 10 mg bid, Day 7): 3.2 (0.3) mg
Ae12%, Mean (SD) (Multiple-dose; Japanese, 30 mg bid, Day 1): 15.6 (4.0) %dose
Ae12, Mean (SD) (Multiple-dose; Japanese, 30 mg bid, Day 1): 4.7 (1.2) mg
Ae12%, Mean (SD) (Multiple-dose; Japanese, 30 mg bid, Day 7): 26.4 %dose and 26.4 (4.2) %dose
Ae12, Mean (SD) (Multiple-dose; Japanese, 30 mg bid, Day 7): 7.9 (1.3) mg
Ae12%, Mean (SD) (Multiple-dose; Japanese, 100 mg bid, Day 1): 19.2 (2.7) %dose
Ae12, Mean (SD) (Multiple-dose; Japanese, 100 mg bid, Day 1): 19.2 (2.7) mg
Ae12%, Mean (SD) (Multiple-dose; Japanese, 100 mg bid, Day 7): 37.7 %dose and 37.7 (9.8) %dose
Ae12, Mean (SD) (Multiple-dose; Japanese, 100 mg bid, Day 7): 37.7 (9.8) mg
Compound: NC(=O)c1cnc2[nH]ccc2c1N[C@@H]1[C@@H]2CC3C[C@H]1C[C@@](O)(C3)C2 [peficitinib, Peficitinib]
Mean peak inhibition of STAT5 phosphorylation, dose dependence (STAT5 phosphorylation): increased with increasing single doses of peficitinib
largest change: decrease in the subset of CD3+, CD45RA+ and total naïve cells [2]: 7.50%
Any TEAE [3, 19]: 0 n (%)
Blood potassium increased [3, 19]: 0 n (%)
Diarrhea [3, 19]: 0 n (%)
White blood cell count increased [3, 19]: 0 n (%)
Any TEAE [3, 20]: 1 (16.7) n (%)
Blood potassium increased [3, 20]: 0 n (%)
Diarrhea [3, 20]: 1 (16.7)^b n (%)
White blood cell count increased [3, 20]: 0 n (%)
Any TEAE [3, 21]: 0 n (%)
Blood potassium increased [3, 21]: 0 n (%)
Diarrhea [3, 21]: 0 n (%)
White blood cell count increased [3, 21]: 0 n (%)
Any TEAE [3, 22]: 1 (16.7) n (%)
Blood potassium increased [3, 22]: 1 (16.7)^b n (%)
Diarrhea [3, 22]: 0 n (%)
White blood cell count increased [3, 22]: 0 n (%)
Any TEAE [3, 23]: 2 (33.3) n (%)
Blood potassium increased [3, 23]: 0 n (%)
Diarrhea [3, 23]: 0 n (%)
White blood cell count increased [3, 23]: 2 (33.3) n (%)
Any TEAE [3, 24]: 1 (16.7) n (%)
Blood potassium increased [3, 24]: 0 n (%)
Diarrhea [3, 24]: 0 n (%)
White blood cell count increased [3, 24]: 1 (16.7) n (%)
Alanine aminotransferase increased ([4]; 10 mg bid for 7 days (n = 6)): 1 (16.7)^b n (%)
Any TEAE ([4]; 10 mg bid for 7 days (n = 6)): 2 (33.3) n (%)
Aspartate aminotransferase increased ([4]; 10 mg bid for 7 days (n = 6)): 1 (16.7)^b n (%)
Blood creatinine phosphokinase increased ([4]; 10 mg bid for 7 days (n = 6)): 1 (16.7)^b n (%)
Diarrhea ([4]; 10 mg bid for 7 days (n = 6)): 0 n (%)
Feeling abnormal ([4]; 10 mg bid for 7 days (n = 6)): 1 (16.7)^b n (%)
Headache ([4]; 10 mg bid for 7 days (n = 6)): 1 (16.7)^b n (%)
Hot flush ([4]; 10 mg bid for 7 days (n = 6)): 1 (16.7)^b n (%)
Malaise ([4]; 10 mg bid for 7 days (n = 6)): 0 n (%)
Neutrophil count decreased ([4]; 10 mg bid for 7 days (n = 6)): 0 n (%)
Rash ([4]; 10 mg bid for 7 days (n = 6)): 0 n (%)
White blood cell count increased ([4]; 10 mg bid for 7 days (n = 6)): 1 (16.7)^b n (%)
Alanine aminotransferase increased ([4]; 30 mg bid for 7 days (n = 6)): 0 n (%)
Any TEAE ([4]; 30 mg bid for 7 days (n = 6)): 3 (50.0) n (%)
Aspartate aminotransferase increased ([4]; 30 mg bid for 7 days (n = 6)): 0 n (%)
Blood creatinine phosphokinase increased ([4]; 30 mg bid for 7 days (n = 6)): 0 n (%)
Diarrhea ([4]; 30 mg bid for 7 days (n = 6)): 1 (16.7)^b n (%)
Feeling abnormal ([4]; 30 mg bid for 7 days (n = 6)): 0 n (%)
Headache ([4]; 30 mg bid for 7 days (n = 6)): 0 n (%)
Hot flush ([4]; 30 mg bid for 7 days (n = 6)): 0 n (%)
Malaise ([4]; 30 mg bid for 7 days (n = 6)): 0 n (%)
Neutrophil count decreased ([4]; 30 mg bid for 7 days (n = 6)): 0 n (%)
Rash ([4]; 30 mg bid for 7 days (n = 6)): 1 (16.7)^b n (%)
White blood cell count increased ([4]; 30 mg bid for 7 days (n = 6)): 2 (33.3)^d n (%)
Alanine aminotransferase increased ([4]; 100 mg bid for 7 days (n = 6)): 1 (16.7)^b n (%)
Any TEAE ([4]; 100 mg bid for 7 days (n = 6)): 4 (66.7) n (%)
Aspartate aminotransferase increased ([4]; 100 mg bid for 7 days (n = 6)): 0 n (%)
Blood creatinine phosphokinase increased ([4]; 100 mg bid for 7 days (n = 6)): 0 n (%)
Diarrhea ([4]; 100 mg bid for 7 days (n = 6)): 0 n (%)
Feeling abnormal ([4]; 100 mg bid for 7 days (n = 6)): 0 n (%)
Headache ([4]; 100 mg bid for 7 days (n = 6)): 0 n (%)
Hot flush ([4]; 100 mg bid for 7 days (n = 6)): 0 n (%)
Malaise ([4]; 100 mg bid for 7 days (n = 6)): 0 n (%)
Neutrophil count decreased ([4]; 100 mg bid for 7 days (n = 6)): 3 n (%) and 3 (50.0)^b n (%)
Rash ([4]; 100 mg bid for 7 days (n = 6)): 0 n (%)
White blood cell count increased ([4]; 100 mg bid for 7 days (n = 6)): 0 n (%)
tolerability ([4]; doses up to 200 mg daily for 7 days, healthy Japanese subjects): well tolerated
serious TEAEs or TEAEs resulting in discontinuation [4, 25]: no serious TEAEs or TEAEs resulting in discontinuation
severity of TEAEs [4, 25]: mild
Neutrophil counts recovered by ([4]; three subjects receiving 100 mg twice daily): ≤ 8 days
median tmax ([5]; healthy, fasted, mainly Caucasian men, 3–30 mg ref 11): 1 h
attainment of steady-state plasma levels by ([5]; multiple twice-daily dosing (30–200 mg twice daily), USA ref 11): ≤ 3 days
cumulative amounts excreted unchanged in urine, range ([5]; primarily Caucasian population in the USA, single oral doses of 30–200 mg ref 11): 3.9 to 22.1 mg
metabolizing enzymes [6]: metabolized by the sulfotransferase (SULT) isoenzyme, SULT2A1, and the methyltransferase isoenzyme, nicotinamide N-methyltransferase
